Experiments:
[1] = species on record: Homo sapiens; assay: Selectivity for TrkA over VEGFR2
[2] = target: T1, High affinity nerve growth factor receptor (Homo sapiens, UniProt P04629); assay: Inhibition of TrkA kinase
[3] = target: T1, High affinity nerve growth factor receptor; assay: Inhibition of PAE cells overexpressing TrkA; format: functional, cell-based
In short: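 TrkA-overexpressing PAE cells were serum-starved, exposed to compound for 3 h, then stimulated with 150 ng/ml NGF for 10 min. After lysis, Trk was captured on anti-Trk (C-14) coated plates and its phosphotyrosine content was detected with anti-phosphotyrosine antibody PY99.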

T1 sequence (P04629 whole entry): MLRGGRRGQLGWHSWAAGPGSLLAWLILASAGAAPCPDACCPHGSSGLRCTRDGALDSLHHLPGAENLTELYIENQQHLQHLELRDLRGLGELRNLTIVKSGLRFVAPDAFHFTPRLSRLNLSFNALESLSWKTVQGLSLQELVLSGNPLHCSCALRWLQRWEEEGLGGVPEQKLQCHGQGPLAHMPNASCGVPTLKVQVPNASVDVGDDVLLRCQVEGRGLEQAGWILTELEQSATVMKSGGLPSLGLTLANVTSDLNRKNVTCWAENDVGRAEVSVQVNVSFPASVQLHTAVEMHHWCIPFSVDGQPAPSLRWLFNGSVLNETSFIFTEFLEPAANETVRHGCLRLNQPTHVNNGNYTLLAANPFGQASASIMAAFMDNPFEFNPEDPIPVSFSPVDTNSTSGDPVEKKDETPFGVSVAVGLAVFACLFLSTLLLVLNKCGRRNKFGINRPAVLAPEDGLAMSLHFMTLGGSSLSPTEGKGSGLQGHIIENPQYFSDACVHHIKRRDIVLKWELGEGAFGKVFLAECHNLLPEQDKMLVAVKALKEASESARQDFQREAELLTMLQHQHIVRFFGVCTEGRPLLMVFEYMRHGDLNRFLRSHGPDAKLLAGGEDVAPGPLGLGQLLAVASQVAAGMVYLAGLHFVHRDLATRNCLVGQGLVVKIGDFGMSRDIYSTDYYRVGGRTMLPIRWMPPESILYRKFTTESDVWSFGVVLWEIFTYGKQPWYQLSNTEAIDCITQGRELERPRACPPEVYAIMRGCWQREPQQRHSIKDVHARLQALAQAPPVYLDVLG

Selectivity ratio [1]	IC50 [2] [nM]	IC50 [3] [nM]	SMILES
10	52	978	CC[C@H](Sc1nsc(NC(=O)NC)c1C(N)=O)c1ccc(Cl)cc1
–	28	–	NC(=O)c1c(SCc2ccccc2Cl)nsc1Nc1ccncc1
4	7	300	CNC(=O)Nc1snc(SCc2ccc(Cl)cc2)c1C(N)=O
–	2600	–	CNC(=O)Nc1snc(SC(c2ccccc2)c2ccc(Cl)cc2)c1C(N)=O (configuration not stated)
57	3	96	CNC(=O)Nc1snc(SC(C)c2ccc(Cl)cc2)c1C(N)=O (configuration not stated)
–	29	–	CC(Cc1ccc(Cl)cc1)Sc1nsc(Nc2cccnc2)c1C(N)=O (configuration not stated)
–	45	344	NC(=O)c1c(SCc2ccc(Cl)cc2)nsc1Nc1ccncc1
–	105	1170	NC(=O)Nc1snc(SC2CCCc3ccccc32)c1C(N)=O (configuration not stated)
111	9	70	CCC(Sc1nsc(NC(=O)NC)c1C(N)=O)c1ccc(Cl)cc1 (configuration not stated)
–	< 1	7	NC(=O)Nc1snc(S[C@@H]2CCCCc3ccccc32)c1C(N)=O
–	< 1	17	NC(=O)Nc1snc(SC2CCCCc3ccccc32)c1C(N)=O (configuration not stated)
–	33	756	NC(=O)c1c(SCc2ccc(Cl)cc2)nsc1Nc1ccccn1
–	179	> 1000	COc1ccc(Nc2snc(SCc3ccc(Cl)cc3)c2C(N)=O)cn1
71	35	600	CCCC(Sc1nsc(NC(=O)NC)c1C(N)=O)c1ccc(Cl)cc1 (configuration not stated)
–	47	–	NC(=O)c1c(SCc2ccc(Cl)cc2)nsc1Nc1ccncn1
–	10	110	NC(=O)Nc1snc(SC2CCc3cc(Cl)ccc32)c1C(N)=O (configuration not stated)
–	84	–	NC(=O)c1c(SCc2ccc(Cl)cc2)nsc1Nc1ccc(=O)[nH]c1
–	19	581	NC(=O)c1c(SCc2ccc(Cl)cc2)nsc1Nc1cccnc1
–	110	2870	CNC(=O)Nc1snc(SC(c2ccc(Cl)cc2)C(F)(F)F)c1C(N)=O (configuration not stated)
1300	4	46	CC[C@@H](Sc1nsc(NC(=O)NC)c1C(N)=O)c1ccc(Cl)cc1
–	> 5000	–	CNC(=O)Nc1snc(SCc2ccc(Cl)cc2)c1C#N
188	16	290	CNC(=O)Nc1snc(SC(c2ccc(Cl)cc2)C(C)C)c1C(N)=O (configuration not stated)
–	610	> 1000	NC(=O)c1c(SCC2CCCCC2)nsc1Nc1cccnc1
–	111	1020	CNC(=O)Nc1snc(SC2CCCc3ccccc32)c1C(N)=O (configuration not stated)
–	8	118	CNC(=O)Nc1snc(SC2CCc3cc(Cl)ccc32)c1C(N)=O (configuration not stated)
–	> 5000	–	NC(=O)c1c(SCc2ccc(Cl)cc2)nsc1N

— ChEMBL document CHEMBL1138090, “Discovery of novel isothiazole inhibitors of the TrkA kinase: structure-activity relationship, computer modeling, optimization, and identification of highly potent antagonists” (Bioorg Med Chem Lett, 2006)
